The subject of this series is Rattus norvegicus. In words: Biodistribution in uterus/spleen, muscle, lungs of immature female rat after 3 hour administration of 3 micro Ci (111 kBq) in the absence of 60 microg estradiol. It counts as ADME, organism-based. The following applies: in vivo. An outline of the steps:
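Immature female Long Evans rats (21–24 days, 45–70 g), 3–5 per group, unanesthetized in retention cages, given 3 μCi (111 kBq) 125I-labeled steroid by lateral tail vein. Vehicle: ethanol diluted with saline containing 1% Tween-80, final ethanol 9%. +E2 group co-injected 60 μg unlabeled estradiol (1 h only). Killed under ether; tissues KCl-washed, weighed, gamma-counted. Output: %ID/g (mean, SE) and uterus to blood or nontarget (muscle, spleen, lungs) ratios.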

`C[C@]12CC[C@@H]3c4cc(F)c(O)cc4CC[C@H]3[C@@H]1CC[C@@]2(O)/C=C/I`: the ID/g was 1.49%.
